{
  "source": "paper PMC3669693",
  "about": "(Journal of neuroimmune pharmacology : the official journal …, 2012)",
  "key": {"GPR55 [1]": {"biological_target": "T1, GPR55 (Homo sapiens, UniProt Q9Y2T6)", "T1 sequence (Q9Y2T6 1-292 limits assumed)": "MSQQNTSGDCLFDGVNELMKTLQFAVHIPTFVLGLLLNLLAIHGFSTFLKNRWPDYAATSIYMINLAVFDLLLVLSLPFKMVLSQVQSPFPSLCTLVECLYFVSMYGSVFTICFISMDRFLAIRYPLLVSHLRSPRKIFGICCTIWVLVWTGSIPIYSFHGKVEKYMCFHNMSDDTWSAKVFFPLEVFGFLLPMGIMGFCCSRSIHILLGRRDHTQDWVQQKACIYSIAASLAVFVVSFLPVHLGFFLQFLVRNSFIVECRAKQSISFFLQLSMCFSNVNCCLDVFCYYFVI", "assay": "GPR55 internalization assay, immunocytochemistry", "format": "cell-based", "conditions": "for GPR55 receptor internalization, compound alone: 40 min, RT; for effect on GPR55 internalization induced by ML184, ML185, ML186: 10 μM pre-incubation, agonist 5 μM of each ML compound; for effect on LPI-induced GPR55 internalization / effect on SR141716A-induced GPR55 internalization / GPR55 receptor localization, compound alone: 10 μM; for effect on LPI-induced GPR55 internalization / effect on SR141716A-induced GPR55 internalization: 15 min pre-incubation; for effect on LPI-induced GPR55 internalization: agonist 3 μM LPI; for effect on SR141716A-induced GPR55 internalization: agonist 30 μM SR141716A; for GPR55 receptor localization, compound alone: no agonist"}, "[2]": {"system": "HA-GPR55E/βarr2-GFP U2OS cells", "assay": "LDH cytotoxicity assay", "format": "cell-based", "conditions": "for toxicity to the cells (released LDH): at concentrations employed in this study (10 and 30 μM)"}, "GPR55 [3]": {"biological_target": "T1, GPR55", "conditions": "read-out: EC50, agonist at GPR55 (βarr2-GFP distribution); previous study; ref Kapur et al. 2009; cited from earlier work"}, "GPR55 [4]": {"biological_target": "T1, GPR55", "conditions": "cited from earlier work"}, "GPR55 [5]": {"biological_target": "T1, GPR55", "assay": "β-arrestin assessment of GPR55 activation", "format": "cell-based", "conditions": "for maximal inhibition of LPI response / effect of low concentrations on LPI-mediated βarr2-GFP recruitment: agonist 3 μM LPI; for maximal inhibition of LPI response / maximal inhibition of SR141716A response: normalized to agonist response; for recruitment of βarr2-GFP by compound alone: no agonist, AEA 0.1–30 μM", "summary_of_the_method": "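U2OS cells stably co-expressing HA-GPR55E and βarr2-GFP were seeded on glass coverslips, kept overnight at 37°C/5% CO2 and assayed in HBSS. Test compound (0.01–30 μM) was pre-incubated 15 min, then co-incubated 40 min RT with 3 μM LPI or 30 μM SR141716A. Fixation: 4% paraformaldehyde, 25 min. Imaging: 488 nm, 40X oil. Fluorescent pit counts were normalized to agonist response (100%), with sigmoidal fits for IC50. Three experiments in duplicate.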"}, "GPR55 [6]": {"biological_target": "T1, GPR55", "conditions": "read-out: agonist potency at GPR55; ref Ryberg et al., 2007; cited from earlier work"}, "CB1": {"system": "CB1", "conditions": "read-out: agonist potency at CB1; ref Ryberg et al., 2007; cited from earlier work"}, "CB2": {"system": "CB2", "conditions": "read-out: agonist potency at CB2; ref Ryberg et al., 2007; cited from earlier work"}, "CB1 receptor": {"system": "CB1 receptor", "conditions": "ref Porter et al., 2002; cited from earlier work"}, "CB2 receptor": {"system": "CB2 receptor", "conditions": "ref Porter et al., 2002; cited from earlier work"}, "[7]": {"conditions": "10 μM + 3 μM LPI, % of total LDH activity"}, "[8]": {"conditions": "10 μM + 30 μM SR141716A, % of total LDH activity"}, "[9]": {"conditions": "10 μM alone, % of total LDH activity (1% Triton X-100)"}, "[10]": {"conditions": "30 μM + 3 μM LPI, % of total LDH activity"}, "[11]": {"conditions": "30 μM + 30 μM SR141716A, % of total LDH activity"}, "[12]": {"conditions": "30 μM alone, % of total LDH activity (1% Triton X-100)"}},
  "note": "Where “and” joins values, the source holds several entries; their conditions need not be identical. Identical values can stand only once. Like-named read-outs stand apart in the source and are kept apart here.",
  "data": [
    {"compound": "lysophosphatidylinositol [LPI]", "values": [
      {"measurement": "GPR55 receptor internalization, compound alone", "setting": "GPR55 [1]; 3 μM", "value": "loss of membrane staining and the appearance of cytosolic fluorescent aggregates corresponding to internalized receptors"},
      {"measurement": "Cell death, %", "setting": "[2]; 3 μM alone, % of total LDH activity (1% Triton X-100)", "value": 7.08, "unit": "%"},
      {"measurement": "EC50", "setting": "GPR55 [3]", "value": 1200, "unit": "nM"}
    ]},
    {"compound": "Cc1cccc(N2CCN(C(=O)c3cc(S(=O)(=O)N(C)C)ccc3N3CCCC3)CC2)c1C", "note": "[ML184, 3-[4-(2,3-dimethylphenyl)piperazine-1-carbonyl]-N,N-dimethyl-4-pyrrolidin-1-ylbenzenesulfonamide]", "values": [
      {"measurement": "GPR55 receptor internalization, compound alone", "setting": "GPR55 [1]; 5 μM", "value": "resulted in receptor internalization"}
    ]},
    {"compound": "CCCCCCC(C)(C)c1ccc([C@@H]2C[C@H](O)CC[C@H]2CCCO)c(O)c1", "note": "[CP55,940]", "values": [
      {"measurement": "type of activity at GPR55", "setting": "GPR55 [4]; ref Henstridge et al. 2009, Kapur et al. 2009, Pineiro et al. 2011", "value": "antagonist/partial agonist"}
    ]},
    {"compound": "CCCCC/C=C\\C/C=C\\C/C=C\\C/C=C\\CCCC(=O)NCCO", "note": "[AEA, N-arachidonyl ethanolamine]", "values": [
      {"measurement": "IC50", "setting": "GPR55 [5]", "value": "5.91 µM and 12 µM"},
      {"measurement": "maximal inhibition of LPI response", "setting": "GPR55 [5]", "value": 20, "unit": "%"},
      {"measurement": "maximal inhibition of SR141716A response", "setting": "GPR55 [5]; agonist 30 μM SR141716A", "value": 65, "unit": "%"},
      {"measurement": "recruitment of βarr2-GFP by compound alone", "setting": "GPR55 [5]", "value": "did not result in recruitment of βarr2-GFP"},
      {"measurement": "effect of low concentrations on LPI-mediated βarr2-GFP recruitment", "setting": "GPR55 [5]; low concentrations", "value": "enhanced the recruitment"},
      {"measurement": "effect on GPR55 internalization induced by ML184, ML185, ML186", "setting": "GPR55 [1]", "value": "largely attenuated"},
      {"measurement": "effect on LPI-induced GPR55 internalization", "setting": "GPR55 [1]", "value": "markedly decreased receptor internalization"},
      {"measurement": "effect on SR141716A-induced GPR55 internalization", "setting": "GPR55 [1]", "value": "markedly decreased receptor internalization"},
      {"measurement": "GPR55 receptor localization, compound alone", "setting": "GPR55 [1]", "value": "membrane bound receptors"},
      {"measurement": "Cell death, %", "setting": "[2]; [7]", "value": 6.12, "unit": "%"},
      {"measurement": "Cell death, %", "setting": "[2]; [8]", "value": 6.79, "unit": "%"},
      {"measurement": "Cell death, %", "setting": "[2]; [9]", "value": 5.90, "unit": "%"},
      {"measurement": "Cell death, %", "setting": "[2]; [10]", "value": 5.86, "unit": "%"},
      {"measurement": "Cell death, %", "setting": "[2]; [11]", "value": 8.02, "unit": "%"},
      {"measurement": "Cell death, %", "setting": "[2]; [12]", "value": 5.93, "unit": "%"},
      {"measurement": "toxicity to the cells (released LDH)", "setting": "[2]", "value": "neither AEA nor virodhamine are toxic"},
      {"measurement": "activation of GPR55", "setting": "GPR55 [4]; previous findings of the laboratory, ref Kapur et al., 2009", "value": "did not activate GPR55"}
    ]},
    {"compound": "Cc1c(C(=O)NN2CCCCC2)nn(-c2ccc(Cl)cc2Cl)c1-c1ccc(Cl)cc1", "note": "[SR141716A, N-(piperidin-1-yl)-5-(4-chlorophenyl)-1-(2,4-dichlorophenyl)-4-methyl-1H-pyrazole-3-carboxamide]", "values": [
      {"measurement": "GPR55 receptor internalization, compound alone", "setting": "GPR55 [1]; 30 μM", "value": "loss of membrane staining and the appearance of cytosolic fluorescent aggregates corresponding to internalized receptors"},
      {"measurement": "Cell death, %", "setting": "[2]; [12]", "value": 7.12, "unit": "%"},
      {"measurement": "EC50", "setting": "GPR55 [3]", "value": 3900, "unit": "nM"}
    ]},
    {"compound": "CCCCC/C=C\\C/C=C\\C/C=C\\C/C=C\\CCCC(=O)OCCN", "note": "[virodhamine, O-arachidonoyl ethanolamine]", "values": [
      {"measurement": "maximal inhibition of LPI response", "setting": "GPR55 [5]", "value": 46, "unit": "%"},
      {"measurement": "maximal inhibition of SR141716A response", "setting": "GPR55 [5]; agonist 30 μM SR141716A", "value": 68, "unit": "%"},
      {"measurement": "recruitment of βarr2-GFP by compound alone", "setting": "GPR55 [5]", "value": "weak recruitment of βarr2-GFP"},
      {"measurement": "effect of low concentrations on LPI-mediated βarr2-GFP recruitment", "setting": "GPR55 [5]; low concentrations", "value": "enhanced the recruitment"},
      {"measurement": "effect of low concentrations on SR141716A-mediated βarr2-GFP recruitment", "setting": "GPR55 [5]; low concentrations, agonist 30 μM SR141716A", "value": "enhanced the recruitment"},
      {"measurement": "effect on GPR55 internalization induced by ML184, ML185, ML186", "setting": "GPR55 [1]", "value": "largely attenuated"},
      {"measurement": "effect on LPI-induced GPR55 internalization", "setting": "GPR55 [1]", "value": "strikingly decreased receptor internalization"},
      {"measurement": "effect on SR141716A-induced GPR55 internalization", "setting": "GPR55 [1]", "value": "strikingly decreased receptor internalization"},
      {"measurement": "GPR55 receptor localization, compound alone", "setting": "GPR55 [1]", "value": "receptors were localized to the membrane"},
      {"measurement": "Cell death, %", "setting": "[2]; [7]", "value": 6.94, "unit": "%"},
      {"measurement": "Cell death, %", "setting": "[2]; [8]", "value": 6.44, "unit": "%"},
      {"measurement": "Cell death, %", "setting": "[2]; [9]", "value": 7.27, "unit": "%"},
      {"measurement": "Cell death, %", "setting": "[2]; [10]", "value": 8.73, "unit": "%"},
      {"measurement": "Cell death, %", "setting": "[2]; [11]", "value": 6.93, "unit": "%"},
      {"measurement": "Cell death, %", "setting": "[2]; [12]", "value": 8.08, "unit": "%"},
      {"measurement": "toxicity to the cells (released LDH)", "setting": "[2]", "value": "neither AEA nor virodhamine are toxic"},
      {"measurement": "EC50", "setting": "GPR55 [6]", "value": 12, "unit": "nM"},
      {"measurement": "EC50", "setting": "CB1", "value": 2900, "unit": "nM"},
      {"measurement": "EC50", "setting": "CB2", "value": 381, "unit": "nM"},
      {"measurement": "type of activity at the CB1 receptor", "setting": "CB1 receptor", "value": "partial agonist/antagonist"},
      {"measurement": "type of activity at the CB2 receptor", "setting": "CB2 receptor", "value": "full agonist"}
    ]},
    {"compound": "COc1ccc(S(=O)(=O)N2CCOCC2)cc1NC(=O)c1cc2c(s1)CCCC2", "note": "[ML186, N-(2-methoxy-5-morpholin-4-ylsulfonylphenyl)-4,5,6,7-tetrahydro-1-benzothiophene-2-carboxamide]", "values": [
      {"measurement": "GPR55 receptor internalization, compound alone", "setting": "GPR55 [1]; 5 μM", "value": "resulted in receptor internalization"}
    ]},
    {"compound": "COc1ccc(-c2csc(NC(=O)CSc3nnc4c(C)cc5ccccc5n34)n2)cc1", "note": "[ML185, N-[4-(4-methoxyphenyl)-1,3-thiazol-2-yl]-2-[(4-methyl-[1,2,4]triazolo[4,3-a]quinolin-1-yl)sulfanyl]acetamide]", "values": [
      {"measurement": "GPR55 receptor internalization, compound alone", "setting": "GPR55 [1]; 5 μM", "value": "resulted in receptor internalization"}
    ]}
  ]
}
